Test results reported in article PMC5947295 (Clinical Pharmacology in Drug Development, 2018).
Read-outs that look alike come from different tables or passages of the source. Values belong to the molecule of their own block, whether it stands above or below them.

Assays:
[1] = phase 2, small number of subjects; cited from earlier work
[2] = single oral dose of [14C]‐lanabecestat; cited from earlier work
[3] = Phase 1 randomized 3-period crossover relative bioavailability study, plasma PK; format: in vivo; settings: both, human, po, 50 mg
[4] = test system: BACE1; settings: read-out: In vitro 50% inhibitory concentration (IC50) for BACE1; cited from earlier work
[5] = test system: Caco‐2; settings: cited from earlier work
[6] = test system: plasma, cerebrospinal fluid (CSF), and brain Aβ1–40, Aβ1–42, and sAPPβ concentrations; settings: mouse; cited from earlier work
[7] = test system: plasma, cerebrospinal fluid (CSF), and brain Aβ1–40, Aβ1–42, and sAPPβ concentrations; settings: guinea pig; cited from earlier work
[8] = Safety and tolerability monitoring in the crossover study; format: in vivo, human; settings: healthy subjects
In short: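 Single oral 50 mg dose on days 1, 8 and 15 as 10 mL solution (5 mg/mL), tablet A or tablet B, with 7–10-day washout. Dosed after an overnight fast with 240 mL water, fasted to 4 h postdose. AEs, hematology, chemistry (ALT, AST, ALP), urinalysis, vitals, ECG, physical/neurological examination and C-SSRS were monitored throughout.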

[9] = test system: plasma, cerebrospinal fluid (CSF), and brain Aβ1–40, Aβ1–42, and sAPPβ concentrations; settings: dog; cited from earlier work
[10] = elderly healthy subjects and patients with mild to moderate AD, up to 750 mg single dose or 150 mg multiple dose; cited from earlier work
[11] = test system: plasma Aβ peptides; settings: single dose at the highest dose studied, SAD study; cited from earlier work
[12] = test system: plasma and CSF Aβ peptides; settings: once‐weekly (70‐mg) dosing schedule; cited from earlier work
[13] = test system: BACE1; settings: in vitro; cited from earlier work
[14] = cited from earlier work; for Cmax: single 150‐mg dose
[15] = Caco-2 permeability; format: in vitro ADME; settings: human
[16] = single 50 mg dose, safety set n = 16

SMILES: NC1=N[C@@]2(c3cc(NC(=O)c4ccc(F)cn4)ccc3F)COC[C@H]2CS1 [LY2886721]
- Liver safety finding that terminated clinical development [1]: elevations in circulating liver‐enzyme activity

- half-life [3]: ~16 h
- Papp [15]: > 10 ×10⁻⁶ cm/s
SMILES: CC#Cc1cncc(-c2ccc3c(c2)[C@@]2(N=C(C)C(N)=N2)[C@]2(CC[C@H](OC)CC2)C3)c1 [lanabecestat, [1r,1′R,4R]‐4‐methoxy‐5″‐methyl‐6′‐[5‐(prop‐1‐yn‐1‐yl)pyridin‐3‐yl]‐3′H‐dispiro[cyclohexane‐1,2′‐indene‐1′,2″‐imidazol]‐4″‐amine]
- Radioactive dose recovered in feces [2]: 74%
- Radioactive dose recovered in urine [2]: 25%
- IC50 [4]: 0.6 nM
- Mean Caco‐2 apical‐to‐basolateral Papp permeability [5]: 34.8 × 10^‐6 cm/s
- Plasma, CSF and brain Aβ1–40, Aβ1–42 and sAPPβ concentrations [6]: robustly reduced
- Plasma, CSF and brain Aβ1–40, Aβ1–42 and sAPPβ concentrations [7]: robustly reduced
- Tolerability ([8]; single 50 mg dose as solution or tablet): well tolerated
- Severity of adverse events ([8]; single 50 mg dose): mild
- Subjects reporting adverse events ([8]; single 50 mg dose, 16 subjects): 37.5%
- Number of subjects with ≥1 TEAE [8, 16]: 6 (37.5) n (%)
- TEAE: Dizziness [8, 16]: 1 (6.3) n (%)
- TEAE: Dry skin [8, 16]: 2 (12.5) n (%)
- TEAE: Headache [8, 16]: 2 (12.5) n (%)
- TEAE: URTI [8, 16]: 1 (6.3) n (%)
- Changes in liver‐related clinical chemistry parameters ([8]; single 50 mg doses): no significant changes
- Plasma, CSF and brain Aβ1–40, Aβ1–42 and sAPPβ concentrations [9]: robustly reduced
- Safety and tolerability [10]: no safety or tolerability concerns
- Duration of suppression of plasma Aβ peptides [11]: up to 3 weeks
- Suppression of plasma and CSF Aβ peptides [12]: prolonged suppression
- Off‐rate from BACE1, half‐life [13]: approximately 9 hours
- Cmax ([14]; fasted): 701 ng/mL
- Cmax ([14]; fed): 499 ng/mL
- Effect of food intake on AUC ([14]; food intake): minimal effect
- tmax with food intake (later tmax) ([14]; food intake): ~2 h
